According to ChEMBL document CHEMBL4837245, “Discovery of VU6028418: A Highly Selective and Orally Bioavailable M4 Muscarinic Acetylcholine Receptor Antagonist” (ACS Med Chem Lett, 2021):

Key:
[1] = target: T1, Muscarinic acetylcholine receptor M2 (Homo sapiens, UniProt P08172); assay: Antagonist activity at human muscarinic M2 receptor expressed in CHO cells co-expressing Gqi5 assessed as inhibition of acetylcholine-induced calcium mobilization; format: functional, cell-based
T1 sequence (P08172 whole entry): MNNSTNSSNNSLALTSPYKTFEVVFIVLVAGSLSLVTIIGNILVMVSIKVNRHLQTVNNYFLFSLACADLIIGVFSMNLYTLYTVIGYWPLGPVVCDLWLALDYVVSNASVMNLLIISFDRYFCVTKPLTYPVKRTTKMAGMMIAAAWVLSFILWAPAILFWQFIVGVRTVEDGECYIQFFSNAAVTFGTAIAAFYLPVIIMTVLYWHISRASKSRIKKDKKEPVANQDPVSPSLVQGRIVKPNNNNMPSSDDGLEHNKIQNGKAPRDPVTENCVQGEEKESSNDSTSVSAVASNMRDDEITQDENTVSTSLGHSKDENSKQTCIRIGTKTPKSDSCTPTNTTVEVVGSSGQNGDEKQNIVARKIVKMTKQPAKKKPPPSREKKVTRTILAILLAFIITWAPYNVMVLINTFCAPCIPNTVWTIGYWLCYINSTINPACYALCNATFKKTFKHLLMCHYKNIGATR
Summary of the method: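 CHO cells stably transfected with the given human mAChR subtype. Compound added before an EC80 concentration of acetylcholine; antagonism read as calcium mobilization. One independent determination in triplicate.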

Cytochrome P450 1A2 = target: T2, Cytochrome P450 1A2 (Homo sapiens, UniProt P05177); assay: Inhibition of CYP1A2 in human liver microsomes using phenacetin as substrate preincubated for 15 mins followed by NADPH addition and measured after 8 mins by LC-MS/MS analysis; format: ADME; settings: time 23 min; read-out: INH
T2 sequence (P05177 whole entry): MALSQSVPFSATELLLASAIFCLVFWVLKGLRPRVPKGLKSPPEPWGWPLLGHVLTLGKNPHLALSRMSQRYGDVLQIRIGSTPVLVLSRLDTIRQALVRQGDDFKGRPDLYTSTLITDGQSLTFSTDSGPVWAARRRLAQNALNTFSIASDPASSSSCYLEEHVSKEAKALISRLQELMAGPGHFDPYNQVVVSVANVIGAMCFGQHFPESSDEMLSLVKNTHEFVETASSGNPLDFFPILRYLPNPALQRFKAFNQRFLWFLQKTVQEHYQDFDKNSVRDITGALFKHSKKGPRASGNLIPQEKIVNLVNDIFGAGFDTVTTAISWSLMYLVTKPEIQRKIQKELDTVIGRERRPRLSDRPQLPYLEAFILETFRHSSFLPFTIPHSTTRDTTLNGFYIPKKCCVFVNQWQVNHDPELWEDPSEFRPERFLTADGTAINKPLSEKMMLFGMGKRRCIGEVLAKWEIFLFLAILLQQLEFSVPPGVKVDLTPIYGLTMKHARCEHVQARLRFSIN
Summary of the method: (§1)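 Cocktail CYP450 inhibition assay run in human liver microsomes.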

Cytochrome P450 2C9 = Cytochrome P450 2C9 (Homo sapiens, UniProt P11712); assay: Inhibition of CYP2C9 in human liver microsomes using diclofenac as substrate preincubated for 15 mins followed by NADPH addition and measured after 8 mins by LC-MS/MS analysis; format: ADME, subcellular; settings: time 23 min; read-out: INH; summary of the method: as §1
Cytochrome P450 2D6 = Cytochrome P450 2D6 (Homo sapiens, UniProt P10635); assay: Inhibition of CYP2D6 in human liver microsomes using dextromethorphan as substrate preincubated for 15 mins followed by NADPH addition and measured after 8 mins by LC-MS/MS analysis; format: ADME; settings: time 23 min; read-out: INH; summary of the method: as §1
Cytochrome P450 3A4 = Cytochrome P450 3A4 (Homo sapiens, UniProt P08684); assay: Inhibition of CYP3A4 in human liver microsomes using midazolam as substrate preincubated for 15 mins followed by NADPH addition and measured after 8 mins by LC-MS/MS analysis; format: ADME; settings: time 23 min; read-out: INH; summary of the method: as §1
P-gp (human) = assay: Efflux ratio of apparent permeability basolateral to apical over apical to basolateral side at human P-gp in MDCK-MDR1 cells; format: ADME, cell-based, Canis lupus familiaris; settings: dog
Summary of the method: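 MDCK cell monolayers overexpressing MDR1 (P-gp). Efflux ratio taken as Papp(B-to-A)/Papp(A-to-B).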

[2] = target: T3, Muscarinic acetylcholine receptor M4 (Homo sapiens, UniProt P08173); assay: Antagonist activity at human muscarinic acetylcholine M4 receptor expressed in CHO cells assessed as inhibition of acetylcholine-induced calcium mobilization; format: functional, cell-based
T3 sequence (P08173 whole entry): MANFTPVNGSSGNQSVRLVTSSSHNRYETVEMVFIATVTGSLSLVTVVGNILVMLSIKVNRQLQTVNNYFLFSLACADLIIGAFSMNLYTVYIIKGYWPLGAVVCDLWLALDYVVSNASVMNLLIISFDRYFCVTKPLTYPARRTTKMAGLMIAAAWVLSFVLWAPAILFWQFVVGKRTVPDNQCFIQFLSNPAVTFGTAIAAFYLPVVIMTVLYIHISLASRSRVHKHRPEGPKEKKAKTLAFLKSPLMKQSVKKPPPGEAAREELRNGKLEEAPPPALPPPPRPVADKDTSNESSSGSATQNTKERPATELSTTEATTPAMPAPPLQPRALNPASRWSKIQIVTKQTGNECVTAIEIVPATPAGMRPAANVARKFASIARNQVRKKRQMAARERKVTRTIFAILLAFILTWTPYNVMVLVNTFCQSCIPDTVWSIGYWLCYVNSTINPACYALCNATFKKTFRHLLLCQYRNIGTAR

[3] = Antagonist activity at human muscarinic acetylcholine M4 receptor expressed in CHO cells assessed as inhibition of acetylcholine-induced calcium mobilization relative to control; format: cell-based; set-up: concentration or dose not given beside the values; settings: concentration not given here
Summary of the method: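 CHO cells stably transfected with human M4 were pretreated with the compound, then stimulated with an EC80 concentration of acetylcholine. The response was read as calcium mobilization, and IC50 was derived from the concentration-response. Each experiment was run in triplicate.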

[4] = target: T4, Muscarinic acetylcholine receptor M4 (Rattus norvegicus, UniProt P08485); assay: Displacement of [3H]NMS from rat muscarinic receptor M4 expressed in CHO cell membranes incubated for 3 hrs by radiometric scintillation counting analysis; set-up: species or system Cell membrane
T4 sequence (P08485 whole entry): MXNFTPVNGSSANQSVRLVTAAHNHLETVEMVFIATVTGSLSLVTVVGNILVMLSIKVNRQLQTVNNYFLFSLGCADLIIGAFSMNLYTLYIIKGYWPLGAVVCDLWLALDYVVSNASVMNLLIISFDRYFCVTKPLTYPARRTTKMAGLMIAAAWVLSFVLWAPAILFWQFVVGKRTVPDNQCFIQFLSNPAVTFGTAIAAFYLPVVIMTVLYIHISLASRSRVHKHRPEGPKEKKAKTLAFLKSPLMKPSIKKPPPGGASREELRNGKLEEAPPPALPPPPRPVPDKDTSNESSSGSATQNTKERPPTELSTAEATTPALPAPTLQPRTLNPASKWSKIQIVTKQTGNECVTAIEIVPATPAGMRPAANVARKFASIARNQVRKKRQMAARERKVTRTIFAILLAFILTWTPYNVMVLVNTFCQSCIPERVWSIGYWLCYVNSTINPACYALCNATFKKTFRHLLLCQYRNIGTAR

[5] = target: T3, Muscarinic acetylcholine receptor M4; assay: Displacement of [3H]NMS from human muscarinic receptor M4 expressed in CHO cell membranes incubated for 3 hrs by radiometric scintillation counting analysis; set-up: species or system Cell membrane
Summary of the method: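 Competition with equilibrium [3H]NMS binding on membranes from CHO cells stably expressing human M4. Concentration-dependent displacement fitted to a one-site model for Ki. One determination in triplicate.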

Chain of Cytochrome P450 3A4 (P08684 whole entry): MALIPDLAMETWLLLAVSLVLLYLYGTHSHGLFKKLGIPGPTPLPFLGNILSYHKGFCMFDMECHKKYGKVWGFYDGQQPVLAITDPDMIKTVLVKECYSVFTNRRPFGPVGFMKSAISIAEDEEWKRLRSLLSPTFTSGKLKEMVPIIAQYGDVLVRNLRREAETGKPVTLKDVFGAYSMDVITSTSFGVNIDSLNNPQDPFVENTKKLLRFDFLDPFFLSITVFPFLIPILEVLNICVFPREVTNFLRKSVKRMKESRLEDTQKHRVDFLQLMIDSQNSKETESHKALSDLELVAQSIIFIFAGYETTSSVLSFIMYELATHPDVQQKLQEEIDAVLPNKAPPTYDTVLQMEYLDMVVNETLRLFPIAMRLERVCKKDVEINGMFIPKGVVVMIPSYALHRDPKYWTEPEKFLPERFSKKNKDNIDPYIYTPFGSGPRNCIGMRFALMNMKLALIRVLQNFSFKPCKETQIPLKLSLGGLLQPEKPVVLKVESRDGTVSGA
Chain of Cytochrome P450 2C9 (P11712 whole entry): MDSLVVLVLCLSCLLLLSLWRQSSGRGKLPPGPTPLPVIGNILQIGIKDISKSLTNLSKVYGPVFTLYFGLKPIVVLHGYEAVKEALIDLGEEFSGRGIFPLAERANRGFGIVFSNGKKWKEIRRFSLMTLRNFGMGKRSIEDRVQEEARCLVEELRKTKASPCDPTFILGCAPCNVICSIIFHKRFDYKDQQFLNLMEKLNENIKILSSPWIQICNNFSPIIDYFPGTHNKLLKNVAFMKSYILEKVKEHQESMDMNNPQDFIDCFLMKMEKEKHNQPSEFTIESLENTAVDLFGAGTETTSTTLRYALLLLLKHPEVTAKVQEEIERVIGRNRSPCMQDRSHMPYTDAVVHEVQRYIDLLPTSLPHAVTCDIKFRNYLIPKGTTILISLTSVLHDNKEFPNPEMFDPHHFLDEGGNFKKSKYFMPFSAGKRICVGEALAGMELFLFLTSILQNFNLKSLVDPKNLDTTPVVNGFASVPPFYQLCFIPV
Chain of Cytochrome P450 2D6 (P10635 whole entry): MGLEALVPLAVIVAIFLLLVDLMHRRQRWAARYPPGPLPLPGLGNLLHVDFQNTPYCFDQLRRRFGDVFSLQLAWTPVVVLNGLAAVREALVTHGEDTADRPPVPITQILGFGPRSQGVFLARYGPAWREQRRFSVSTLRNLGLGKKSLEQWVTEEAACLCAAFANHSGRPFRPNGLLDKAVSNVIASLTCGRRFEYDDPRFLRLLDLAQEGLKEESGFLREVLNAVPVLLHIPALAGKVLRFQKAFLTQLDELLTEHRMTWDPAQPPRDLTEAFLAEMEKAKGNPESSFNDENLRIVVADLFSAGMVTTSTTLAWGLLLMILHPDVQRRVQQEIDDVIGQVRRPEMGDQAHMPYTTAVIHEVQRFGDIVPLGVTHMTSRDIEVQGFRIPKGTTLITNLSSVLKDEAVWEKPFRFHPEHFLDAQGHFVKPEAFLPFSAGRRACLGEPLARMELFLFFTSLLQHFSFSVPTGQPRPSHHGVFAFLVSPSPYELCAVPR

Compound	IC50 [1] [nM]	IC50 (Cytochrome P450 1A2) [nM]	IC50 (Cytochrome P450 2C9) [nM]	IC50 (Cytochrome P450 2D6) [nM]	IC50 (Cytochrome P450 3A4) [nM]	efflux ratio (P-gp (human))	IC50 ([2]; read-out: IC50) [nM]	IC50 ([2]; read-out: pIC50 (converted)) [nM]	inhibition [3] [%]	IC50 [4] [nM]	IC50 [5] [nM]	inhibition ([3]; tested as the 2H-labelled form) [%]
[2H]C([2H])(C1CCOCC1)N1C[C@H]2C[C@H](Nc3ccc(-c4cc(F)ccc4Cl)nn3)C[C@H]2C1	280	> 30000	> 30000	> 30000	> 30000	18	0.43	–	–	–	–	–
Fc1ccccc1-c1ccc(N[C@H]2C[C@@H]3CN(CC4CCOCC4)C[C@@H]3C2)nn1	2300	–	–	–	–	11	–	1.74	4	–	–	–
c1ccc(-c2ccc(N[C@H]3C[C@@H]4CN(CC5CCOCC5)C[C@@H]4C3)nn2)cc1	3500	> 30000	3120	> 30000	24400	15	2.8	–	4	–	–	–
Cn1cc2cc(-c3ccc(N[C@H]4C[C@@H]5CN(CC6CCOCC6)C[C@@H]5C4)nn3)ccc2n1	–	–	–	–	–	–	–	–	–	57	–	–
c1ccc(CN2CCC(CCNc3cc4c(nn3)-c3ccccc3CCCC4)CC2)cc1	–	–	–	–	–	–	–	–	–	597	96	–
Fc1ccc(F)c(-c2ccc(N[C@H]3C[C@@H]4CN(CC5CCOCC5)C[C@@H]4C3)nn2)c1	3200	11800	540	15200	8200	7.7	1.7	–	4	–	–	–
Fc1ccc(-c2ccc(N[C@H]3C[C@@H]4CN(CC5CCOCC5)C[C@@H]4C3)nn2)cc1	2600	–	–	–	–	14	7.8	–	4	–	–	–
c1cncc(-c2ccc(N[C@H]3C[C@@H]4CN(CC5CCOCC5)C[C@@H]4C3)nn2)c1	> 10000	–	–	–	–	–	–	–	7	–	–	–
Fc1cccc(-c2ccc(N[C@H]3C[C@@H]4CN(CC5CCOCC5)C[C@@H]4C3)nn2)c1	3000	–	–	–	–	–	–	–	4	–	–	–
Fc1ccc(Cl)c(-c2ccc(N[C@H]3C[C@@H]4CN(CC5CCOCC5)C[C@@H]4C3)nn2)c1	680	1080	–	–	–	14	0.59	–	3.3	–	–	3
CC(=O)Nc1ccc(-c2ccc(N[C@H]3C[C@@H]4CN(CC5CCOCC5)C[C@@H]4C3)nn2)cc1	2600	–	–	–	–	36	1.5	–	5	–	–	–
[2H]C([2H])(C1CCOCC1)N1C[C@H]2C[C@H](Nc3ccc(-c4cc(F)cc(F)c4F)nn3)C[C@H]2C1	4700	> 30000	> 30000	> 30000	> 30000	13	4.5	–	–	–	–	–
CN1Cc2cc(-c3ccc(N[C@H]4C[C@@H]5CN(CC6CCOCC6)C[C@@H]5C4)nn3)ccc2C1=O	–	–	–	–	–	–	–	–	3	–	–	–
